Measurements reported in ChEMBL document CHEMBL3286252, “Synthesis, biological evaluation and structure-activity relationship of new GABA uptake inhibitors, derivatives of 4-aminobutanamides” (Eur J Med Chem, 2014).
Calls of active or inactive are those of the source.

Legend:
Mus musculus [1] = assay: Anticonvulsant activity against pentylenetetrazole-induced seizure in albino Swiss (CD-1) mouse assessed as delay in onset of seizures at 15 mg/kg, ip administered 60 mins prior to PTZ challenge; format: functional; details: route intraperitoneal
Summary of the method: (§1)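 Male CD-1 mice (18–22 g) given compound or vehicle i.p. 60 min before PTZ 100 mg/kg s.c. Each mouse was then caged alone and watched for 30 min for clonic seizures, meaning whole-body clonus lasting >3 s with loss of righting reflex. Recorded: latency to first clonus, number of seizure episodes, and deaths within 30 min. Analysis: ANOVA/Dunnett or t-test; mortality by Fisher's exact test; 7–10 mice per group.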

Mus musculus [2] = assay: Anticonvulsant activity against pentylenetetrazole-induced seizure in albino Swiss (CD-1) mouse assessed as delay in onset of seizures at 30 mg/kg, ip administered 60 mins prior to PTZ challenge; format: functional; details: route intraperitoneal; summary of the method: as §1
Mus musculus [3] = assay: Anticonvulsant activity against pentylenetetrazole-induced seizure in albino Swiss (CD-1) mouse assessed as decrease in seizure episodes at 15 mg/kg, ip administered 60 mins prior to PTZ challenge; format: functional; details: route intraperitoneal; summary of the method: as §1
Mus musculus [4] = assay: Anticonvulsant activity against pentylenetetrazole-induced seizure in albino Swiss (CD-1) mouse assessed as decrease in mortality rate at 30 mg/kg, ip administered 60 mins prior to PTZ challenge; format: functional, organism-based; parameters: dose 30 mg/kg; summary of the method: as §1
Mus musculus [5] = assay: Anticonvulsant activity against pilocarpine-induced seizure in albino Swiss (CD-1) mouse assessed as prolongation of latency time to seizures at 70 mg/kg, ip administered 60 mins before pilocarpine challenge; format: functional; details: route intraperitoneal
Summary of the method: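 CD-1 mice received compound or vehicle (1% Tween 80) i.p. 60 min before pilocarpine 400 mg/kg i.p. Scopolamine butylbromide 1 mg/kg i.p. was given 45 min before pilocarpine. 7–8 mice per group; Student's t-test versus vehicle; mean ± SEM.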

Mus musculus [6] = assay: Anticonvulsant activity against pilocarpine-induced seizure in albino Swiss (CD-1) mouse assessed as prolongation of latency time to death at 70 mg/kg, ip administered 60 mins before pilocarpine challenge; format: functional; details: route intraperitoneal
Summary of the method: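 Male CD-1 mice dosed i.p. with compound or vehicle (1% Tween 80). Scopolamine butylbromide 1 mg/kg i.p. given 45 min before pilocarpine; pilocarpine 400 mg/kg i.p. given 60 min after compound. Observed 1 h. Latency to tonic-clonic seizure and latency to death recorded, cut-off 60 min. 7–8 mice per group, mean ± SEM, Student's t-test against vehicle.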

Mus musculus [7] = assay: Anticonvulsant activity in albino Swiss (CD-1) mouse assessed as protection against seizures at 100 mg/kg, ip after 60 mins by electroconvulsive threshold test; format: functional, organism-based; parameters: dose 100 mg/kg
Mus musculus [8] = assay: Toxicity in albino Swiss (CD-1) mouse assessed as mortality at 100 mg/kg, ip measured after single electroconvulsive electroshock exposure; format: organism-based; parameters: dose 100 mg/kg, route intraperitoneal; details: in vivo
Summary of the method: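 Male CD-1 mice given 100 mg/kg i.p. 60 min before electroconvulsive threshold testing. Groups shocked at graded currents to give 10–90% of animals with seizures; CS50 for tonic hind-limb extension estimated by log-probit. Mortality noted after a single electroconvulsive shock, compared with controls.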

Mus musculus [9] = assay: Anticonvulsant activity in albino Swiss (CD-1) mouse assessed as protection against electrically-induced tonic hind limb extension at 30 mg/kg by maximal electroshock test; format: functional, organism-based; parameters: dose 30 mg/kg; details: Hindlimb
Summary of the method: (§2)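 Mice received a 25 mA, 0.2 s stimulus through auricular electrodes. The endpoint was tonic extension of the hind limbs after a single shock, scored in vehicle- and drug-treated groups.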

Mus musculus [10] = assay: Anticonvulsant activity in albino Swiss (CD-1) mouse assessed as decrease in animals with tonic hind limb extensions at 100 mg/kg by maximal electroshock test; format: functional; details: Hindlimb; summary of the method: as §2
[11] = Toxicity in albino Swiss (CD-1) mouse assessed as mortality at 100 mg/kg measured after electroshock exposure; format: organism-based; parameters: dose 100 mg/kg; details: in vivo, read-out: Activity
Summary of the method: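 Male CD-1 mice given 100 mg/kg i.p. 60 min before the maximal electroshock test. Stimulus 25 mA for 0.2 s through auricular electrodes; endpoint tonic hind-limb extension. Deaths after the shock compared with the vehicle group.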

Mus musculus [12] = assay: Anticonvulsant activity against pentylenetetrazole-induced seizure in albino Swiss (CD-1) mouse assessed as decrease in seizure episodes at 30 mg/kg, ip administered 60 mins prior to PTZ challenge; format: functional; details: route intraperitoneal; summary of the method: as §1
Mus musculus [13] = assay: Anticonvulsant activity against pentylenetetrazole-induced seizure in albino Swiss (CD-1) mouse assessed as decrease in seizure episodes at 100 mg/kg, ip administered 60 mins prior to PTZ challenge; format: functional; details: route intraperitoneal
Summary of the method: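 Male CD-1 mice, 18–22 g, given compound or vehicle i.p. 60 min before PTZ 100 mg/kg s.c. Each mouse observed alone for 30 min for clonic seizures: whole-body clonus over 3 s with loss of righting reflex. Read-outs: latency to first clonus, number of seizure episodes, and deaths within 30 min. Groups of 7–10 mice, compared with vehicle.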

Mus musculus [14] = assay: Anticonvulsant activity against pentylenetetrazole-induced seizure in albino Swiss (CD-1) mouse assessed as decrease in mortality rate at 30 to 100 mg/kg, ip administered 60 mins prior to PTZ challenge; format: functional, organism-based; summary of the method: as §1
Mus musculus [15] = assay: Anticonvulsant activity in albino Swiss (CD-1) mouse assessed as current intensity required to induce 50% tonic hind limb extensions at 100 mg/kg, ip after 60 mins by electroconvulsive threshold test (reference value: 6.61 mA); format: functional, Hindlimb; details: route intraperitoneal
Mus musculus [16] = assay: Anticonvulsant activity in albino Swiss (CD-1) mouse assessed as protection against electrically-induced tonic hind limb extension at 30 to 100 mg/kg measured after single electroshock by maximal electroshock test; format: functional, organism-based; details: Hindlimb; summary of the method: as §2
Mus musculus [17] = assay: Anticonvulsant activity against pentylenetetrazole-induced seizure in albino Swiss (CD-1) mouse assessed as prolongation of latency time to first seizure episode at 100 mg/kg, ip administered 60 mins prior to PTZ challenge; format: functional; details: route intraperitoneal; summary of the method: as §1
Mus musculus [18] = assay: Anticonvulsant activity against pentylenetetrazole-induced seizure in albino Swiss (CD-1) mouse assessed as prolongation of latency time to first seizure episode at 30 mg/kg, ip administered 60 mins prior to PTZ challenge; format: functional, organism-based; parameters: dose 30 mg/kg; summary of the method: as §1

`NCCC(C(=O)NCc1ccc(Cl)cc1)N1CCN(C(c2ccccc2)c2ccccc2)CC1` (centres undefined) showed an Activity (Mus musculus [1]) of 58%, an Activity (Mus musculus [2]) of 217% and an inhibition in vivo at 15 mg/kg (Mus musculus [3]) of 58%. For the same compound, the inhibition (Mus musculus [4]) was “Active”, the Activity (Mus musculus [5]) was 113.4% and the Activity (Mus musculus [6]) was 71.1%. For the same compound, the Activity (Mus musculus [7]) was “inactive”, the Activity (Mus musculus [8]) was “Toxic” and the Activity (Mus musculus [9]) was “inactive”. The inhibition in vivo at 100 mg/kg (Mus musculus [10]) was 44%, the mortality [11] was 65% and the inhibition in vivo at 30 mg/kg (Mus musculus [12]) was 83%.
For `NCCC(C(=O)NCc1ccccc1Cl)N1CCN(C(c2ccccc2)c2ccccc2)CC1` (centres undefined), the inhibition in vivo at 100 mg/kg (Mus musculus [13]) was 53%, the inhibition (Mus musculus [14]) was “Active” and the CS50 (Mus musculus [15]) was 6.22 mA. For the same compound, the Activity (Mus musculus [16]) was “inactive”, the Activity (Mus musculus [17]) was 100% and the Activity (Mus musculus [18]) was “inactive”. For the same compound, the inhibition in vivo at 30 mg/kg (Mus musculus [12]) was 37%.
